Experimental data published in ChEMBL document CHEMBL4689842, “EUbOPEN Chemogenomics Library wave 1” (2021).

How the values were obtained:
Assay type in all cases: toxicity, cell-based
[1] = system: HEK-293T; assay: Multiplex assay against HEK293T; details: human;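 for Population Tubulin-Different-Phenotype (%): share of the cells with healthy nuclei that show this phenotype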
Summary of the method: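 Four dyes were applied at seeding to live cells: Hoechst33342, BioTracker Green Microtubule Cytoskeleton Dye, MitoTracker Red and Annexin V Alexa Fluor 680. Imaging after compound addition used a CQ1 microscope at 37°C and 5% CO2. CellPathfinder machine-learning gating then sorted cells into Hoechst high-intensity objects or normal cells, normal cells into healthy, pyknosed or fragmented nuclei, and pyknosed cells into mitotic or apoptotic, with tubulin, mitochondrial-mass and membrane-permeability phenotypes given as per cents of healthy-nucleus cells.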

[2] = system: HEK-293T; assay: Incucyte cell viability with HEK293T; details: human, 10 µM, compound concentration 10 uM; note: filed as whole numbers so only -1 and 0 and 1 occur
[3] = system: Fibroblast; assay: Incucyte cell viability with human fibroblast; details: 10 µM, compound concentration 10 uM; note: filed as whole numbers so only -1 and 0 and 1 occur
[4] = 12 h, 1 µM, compound concentration 1 uM, replicate 1
[5] = 12 h, 1 µM, compound concentration 1 uM, replicate 2
[6] = 12 h, 10 µM, compound concentration 10 uM, replicate 1
[7] = 12 h, 10 µM, compound concentration 10 uM, replicate 2
[8] = 24 h, 1 µM, compound concentration 1 uM, replicate 1
[9] = 24 h, 1 µM, compound concentration 1 uM, replicate 2
[10] = 24 h, 10 µM, compound concentration 10 uM, replicate 1
[11] = 24 h, 10 µM, compound concentration 10 uM, replicate 2
[12] = 0 h, replicate number 1, timepoint 0 hours
[13] = 6 h, replicate number 1, timepoint 6 hours
[14] = 12 h, replicate number 1, timepoint 12 hours
[15] = 18 h, replicate number 1, timepoint 18 hours
[16] = 24 h, replicate number 1, timepoint 24 hours

SMILES: N#Cc1cnc(Nc2cc(NC[C@H]3CNCCO3)c(C(F)(F)F)cn2)cn1 [SRA-737]
- Population Apoptotic (%) [1, 4]: 16%
- Population Fragmented Nuclei (%) [1, 4]: 13%
- Population Healthy Nuclei (%) [1, 4]: 66%
- Population Hoechst High Intensity Objects (%) [1, 4]: 13%
- Population Membrane Permeable-Phenotype (%) [1, 4]: 3%
- Population Mitochondria Different-Phenotype (%) [1, 4]: 3%
- Population Mitotic Cells (%) [1, 4]: 83%
- Population Normal (%) [1, 4]: 86%
- Population Pyknosed Nuclei (%) [1, 4]: 19%
- Population Tubulin-Different-Phenotype (%) [1, 4]: 3%
- Total Cell Count [1, 4]: 617
- Population Apoptotic (%) [1, 5]: 12%
- Population Fragmented Nuclei (%) [1, 5]: 11%
- Population Healthy Nuclei (%) [1, 5]: 84%
- Population Hoechst High Intensity Objects (%) [1, 5]: 2%
- Population Membrane Permeable-Phenotype (%) [1, 5]: 2%
- Population Mitochondria Different-Phenotype (%) [1, 5]: 7%
- Population Mitotic Cells (%) [1, 5]: 87%
- Population Normal (%) [1, 5]: 97%
- Population Pyknosed Nuclei (%) [1, 5]: 3%
- Population Tubulin-Different-Phenotype (%) [1, 5]: 5%
- Total Cell Count [1, 5]: 2034
- Population Apoptotic (%) [1, 6]: 20%
- Population Fragmented Nuclei (%) [1, 6]: 10%
- Population Healthy Nuclei (%) [1, 6]: 69%
- Population Hoechst High Intensity Objects (%) [1, 6]: 14%
- Population Mitochondria Different-Phenotype (%) [1, 6]: 6%
- Population Mitotic Cells (%) [1, 6]: 79%
- Population Normal (%) [1, 6]: 85%
- Population Pyknosed Nuclei (%) [1, 6]: 20%
- Population Tubulin-Different-Phenotype (%) [1, 6]: 5%
- Total Cell Count [1, 6]: 721
- Population Apoptotic (%) [1, 7]: 13%
- Population Fragmented Nuclei (%) [1, 7]: 6%
- Population Healthy Nuclei (%) [1, 7]: 85%
- Population Hoechst High Intensity Objects (%) [1, 7]: 3%
- Population Membrane Permeable-Phenotype (%) [1, 7]: 2%
- Population Mitochondria Different-Phenotype (%) [1, 7]: 16%
- Population Mitotic Cells (%) [1, 7]: 86%
- Population Normal (%) [1, 7]: 96%
- Population Pyknosed Nuclei (%) [1, 7]: 8%
- Population Tubulin-Different-Phenotype (%) [1, 7]: 16%
- Total Cell Count [1, 7]: 1376
- Population Apoptotic (%) [1, 8]: 9%
- Population Fragmented Nuclei (%) [1, 8]: 10%
- Population Healthy Nuclei (%) [1, 8]: 77%
- Population Hoechst High Intensity Objects (%) [1, 8]: 7%
- Population Membrane Permeable-Phenotype (%) [1, 8]: 5%
- Population Mitochondria Different-Phenotype (%) [1, 8]: 2%
- Population Mitotic Cells (%) [1, 8]: 90%
- Population Normal (%) [1, 8]: 92%
- Population Pyknosed Nuclei (%) [1, 8]: 11%
- Population Tubulin-Different-Phenotype (%) [1, 8]: 4%
- Total Cell Count [1, 8]: 740
- Population Apoptotic (%) [1, 9]: 5%
- Population Fragmented Nuclei (%) [1, 9]: 34%
- Population Healthy Nuclei (%) [1, 9]: 63%
- Population Hoechst High Intensity Objects (%) [1, 9]: 4%
- Population Membrane Permeable-Phenotype (%) [1, 9]: 8%
- Population Mitochondria Different-Phenotype (%) [1, 9]: 1%
- Population Mitotic Cells (%) [1, 9]: 94%
- Population Normal (%) [1, 9]: 95%
- Population Pyknosed Nuclei (%) [1, 9]: 2%
- Population Tubulin-Different-Phenotype (%) [1, 9]: 10%
- Total Cell Count [1, 9]: 3420
- Population Apoptotic (%) [1, 10]: 25%
- Population Fragmented Nuclei (%) [1, 10]: 10%
- Population Healthy Nuclei (%) [1, 10]: 70%
- Population Hoechst High Intensity Objects (%) [1, 10]: 10%
- Population Membrane Permeable-Phenotype (%) [1, 10]: 4%
- Population Mitochondria Different-Phenotype (%) [1, 10]: 6%
- Population Mitotic Cells (%) [1, 10]: 75%
- Population Normal (%) [1, 10]: 89%
- Population Pyknosed Nuclei (%) [1, 10]: 18%
- Population Tubulin-Different-Phenotype (%) [1, 10]: 15%
- Total Cell Count [1, 10]: 729
- Population Apoptotic (%) [1, 11]: 21%
- Population Fragmented Nuclei (%) [1, 11]: 12%
- Population Healthy Nuclei (%) [1, 11]: 64%
- Population Hoechst High Intensity Objects (%) [1, 11]: 8%
- Population Membrane Permeable-Phenotype (%) [1, 11]: 7%
- Population Mitochondria Different-Phenotype (%) [1, 11]: 17%
- Population Mitotic Cells (%) [1, 11]: 78%
- Population Normal (%) [1, 11]: 91%
- Population Pyknosed Nuclei (%) [1, 11]: 22%
- Population Tubulin-Different-Phenotype (%) [1, 11]: 44%
- Total Cell Count [1, 11]: 1254
- Growth Rate [2, 12]: 0
- Growth Rate [2, 13]: 0
- Growth Rate [2, 14]: 0
- Growth Rate [2, 15]: 0
- Growth Rate [2, 16]: 0
- Growth Rate [3, 12]: 0
- Growth Rate [3, 13]: 1
- Growth Rate [3, 14]: 1
- Growth Rate [3, 15]: 1
- Growth Rate [3, 16]: 0
- Growth Rate ([3]; 24 h, replicate number 2, timepoint 24 hours): 1
